The text below walks through data of ChEMBL document CHEMBL1153528, “Modeling of the aryl hydrocarbon receptor (AhR) ligand binding domain and its utility in virtual ligand screening to predict new AhR ligands” (J Med Chem, 2009).

Holding throughout (assay type): cell-based
For data set [1], the target named is T1, Aryl hydrocarbon receptor (AhR) ligand-binding domain (Mus musculus, UniProt P30561).
T1 sequence (P30561 whole entry): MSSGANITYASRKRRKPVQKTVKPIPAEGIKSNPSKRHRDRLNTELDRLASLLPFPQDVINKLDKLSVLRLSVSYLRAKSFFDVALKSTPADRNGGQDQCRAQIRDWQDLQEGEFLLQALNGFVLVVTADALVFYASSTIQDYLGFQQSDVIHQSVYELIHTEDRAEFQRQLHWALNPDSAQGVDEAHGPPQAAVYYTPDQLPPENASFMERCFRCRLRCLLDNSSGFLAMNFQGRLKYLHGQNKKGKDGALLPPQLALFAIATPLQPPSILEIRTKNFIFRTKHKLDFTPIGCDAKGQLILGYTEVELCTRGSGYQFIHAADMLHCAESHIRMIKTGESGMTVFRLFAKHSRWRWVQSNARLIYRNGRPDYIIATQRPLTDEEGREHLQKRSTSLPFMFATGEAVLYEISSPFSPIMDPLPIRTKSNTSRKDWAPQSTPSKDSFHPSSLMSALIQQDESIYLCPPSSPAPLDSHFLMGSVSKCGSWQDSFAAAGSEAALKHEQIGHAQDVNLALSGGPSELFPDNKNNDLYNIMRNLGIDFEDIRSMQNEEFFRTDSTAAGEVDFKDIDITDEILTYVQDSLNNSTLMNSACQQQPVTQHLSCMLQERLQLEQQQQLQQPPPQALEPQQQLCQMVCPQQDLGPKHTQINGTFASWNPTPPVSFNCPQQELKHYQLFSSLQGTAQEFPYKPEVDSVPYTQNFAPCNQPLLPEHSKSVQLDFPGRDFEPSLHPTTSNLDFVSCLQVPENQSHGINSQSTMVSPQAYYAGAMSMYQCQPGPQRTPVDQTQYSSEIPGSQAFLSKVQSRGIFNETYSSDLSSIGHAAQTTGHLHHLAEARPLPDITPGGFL
Kind of data set: Induction of mouse AhR LBD transcriptional activity in mouse hepa1 cells transfected with AhR response element co expressed with XRE after 6 hrs by luciferase reporter gene assay relative to control. As to conditions: read-out: FC; call rule not given here. Summed up: (§1)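 Mouse Hepa1 cells carrying an AhRE/XRE-luciferase reporter, grown in DMEM/10% FBS with penicillin/streptomycin under 5% CO2. Test agents from DMSO stocks, final 20 µM, were applied for 6 h and reporter activity then measured. Fold activation was graded: ≥8 very strong, >4 strong, […].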

Data set [2] concerns the target T2, Aryl hydrocarbon receptor (Mus musculus, UniProt P30561).
T2 sequence (P30561 whole entry): T1 sequence (P30561 whole entry)
Kind of data set: Induction of mouse AhR LBD transcriptional activity in mouse hepa1 cells transfected with AhR response element co expressed with XRE at 20 uM after 6 hrs by luciferase reporter gene assay in presence of 6-hydroxy-7-methoxyflavone. Summed up: as §1
A general note: A reporter such as luciferase makes a cellular process visible.

In data set [3] the target is T2, Aryl hydrocarbon receptor. Kind of data set: Effect on AhR-mediated CYP1A1 activation in mouse Hepa1c1c12 cells at 20 uM after 18 hrs by Western blot analysis. The following applies: in the assay text read “semi-quantitative RT-PCR analysis” for “Western blot analysis”. Summed up: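 Pair of Hepa1c1c7-derived lines: C12 (much reduced AhR) and C12 re-expressing WT AhR. Cells in DMEM/10% FBS with antibiotics under 5% CO2 were given 20 µM for 18 h, vehicle 0.1% DMSO, TCDD 1 nM as reference. Target genes (CYP1A1, NADPH-QO) assessed by semi-quantitative RT-PCR with GAPDH control. AhR shown by blot of 30 µg whole-cell lysate.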
For orientation: A western blot detects proteins with antibodies after separation by electrophoresis.

In data set [4] the target is T2, Aryl hydrocarbon receptor. Kind of data set: Induction of nuclear translocation of AhR from cytosol in mouse Hepa1 cells at 20 uM after 60 mins using DAPI staining by microscopic analysis. As to conditions: hepa1, 1 h. Summed up: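 Hepa1 cells given test agents for 60 min, then fixed. They were immunostained for AhR with FITC-labelled secondary antibody and counterstained with DAPI for nuclei. AhR nuclear localization was imaged by fluorescence microscopy.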

Each structure is given as a SMILES string.

Regarding `O=c1cc(-c2ccccc2O)oc2c(O)c(O)ccc12`, the fold induction at 6 h in data set [1] amounted to 2.8.

As for `COc1cc(O)c2c(=O)cc(-c3ccccc3)oc2c1` [TECHTOCHRYSIN], the Activity entry in data set [2] is listed as “Not Active”; in data set [3], “Active”; in data set [4], “Active”. Moreover, the fold induction at 6 h in data set [1] worked out at 11.3.

Take `Clc1cc2c(cc1Cl)Oc1cc(Cl)c(Cl)cc1O2` [2,3,7,8-TETRACHLORODIBENZO-P-DIOXIN]: the fold induction at 6 h in data set [1] amounted to 21.

Regarding `Cc1ccc2oc(-c3ccccc3)c(O)c(=O)c2c1`, in data set [1], the fold induction at 6 h is 2.5.

Consider `O=C1CC(c2ccccc2)Oc2cc(O)cc(O)c21` (single isomer, unassigned) [PINOCEMBRIN], for which the result in data set [3] and in data set [4] was Active. For the same compound, the fold induction at 6 h in data set [1] was determined as 8.

Turning to `Cc1ccc2oc(-c3ccccc3)cc(=O)c2c1` [6-METHYLFLAVONE], the fold induction at 6 h in data set [1] was determined as 4.8.

Regarding `COc1ccc2c(=O)c(-c3ccccc3)coc2c1`, the fold induction at 6 h in data set [1] was found to be 2.7.
